Assay results as given in ChEMBL document CHEMBL3272093, “Antibacterial halogenoacetyl derivatives of amino acids and simple peptides” (1977).
≈ marks a conversion by molar mass, not a printed value. Calls of active or inactive are those of the source. The calls are words filed in the database; no cut-off is given here.

Assays:
Escherichia coli = experiment: Antibacterial activity against Escherichia coli assessed as inhibition of growth after 18 hrs by broth culture method; format: functional
Outline: (§1)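 Broth dilution in 0.5 mL Sensitivity Test Broth, inoculated with 0.2 mL of a 10^-4 dilution of an 18-h broth culture. MIC read after 18-h incubation as the lowest concentration preventing growth.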

Staphylococcus aureus = experiment: Antibacterial activity against Staphylococcus aureus assessed as inhibition of growth after 18 hrs by broth culture method; format: functional; outline: as §1
[1] = system: Salmonella enterica subsp. enterica serovar Typhimurium; experiment: Inhibition of Salmonella typhimurium DD-carboxypeptidase using UDP-N-acetylmuramyl-L-alanyl-meso-diaminopimeloyl-D-alanyl-D-alanine as substrate at 10 to 100 ug/ml
Outline: (§2)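 Enzymes tested for release of D-alanine, measured with D-amino acid oxidase. Compounds assayed at 10 and 100 μg/mL. Substrates: Ac2-L-Lys-D-Ala-D-Ala for the Streptomyces R61 enzyme; UDP-N-acetylmuramyl-L-alanyl-meso-diaminopimeloyl-D-alanyl-D-alanine for the B. stearothermophilus and S. typhimurium enzymes.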

[2] = target: T1, D-alanyl-D-alanine carboxypeptidase DacA (Geobacillus stearothermophilus) (UniProt Q05523); experiment: Inhibition of Bacillus stearothermophilus DD-carboxypeptidase using UDP-N-acetylmuramyl-L-alanyl-meso-diaminopimeloyl-D-alanyl-D-alanine as substrate at 10 to 100 ug/ml; outline: as §2
T1 sequence (whole entry): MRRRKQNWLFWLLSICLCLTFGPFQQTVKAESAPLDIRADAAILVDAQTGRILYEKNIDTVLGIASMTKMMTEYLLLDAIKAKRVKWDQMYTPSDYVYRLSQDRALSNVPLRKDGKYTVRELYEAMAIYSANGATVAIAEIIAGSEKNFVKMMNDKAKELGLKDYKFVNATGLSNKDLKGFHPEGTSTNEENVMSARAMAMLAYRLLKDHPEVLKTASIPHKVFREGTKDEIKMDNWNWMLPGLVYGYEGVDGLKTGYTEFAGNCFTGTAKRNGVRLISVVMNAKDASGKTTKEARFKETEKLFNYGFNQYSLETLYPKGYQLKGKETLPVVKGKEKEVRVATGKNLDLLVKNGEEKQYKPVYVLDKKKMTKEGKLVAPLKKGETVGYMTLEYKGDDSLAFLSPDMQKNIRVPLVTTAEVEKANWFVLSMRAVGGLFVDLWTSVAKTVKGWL

[3] = target: D-alanyl-D-alanine carboxypeptidase (Streptomyces sp. R61) (UniProt P15555); experiment: Inhibition of Streptomyces R61 DD-carboxypeptidase using Ac2-L-Lys-D-Ala-D-Ala as substrate at 10 to 100 ug/ml; outline: as §2
D-alanyl-D-alanine carboxypeptidase (Streptomyces sp. R61), sequence (P15555 whole entry): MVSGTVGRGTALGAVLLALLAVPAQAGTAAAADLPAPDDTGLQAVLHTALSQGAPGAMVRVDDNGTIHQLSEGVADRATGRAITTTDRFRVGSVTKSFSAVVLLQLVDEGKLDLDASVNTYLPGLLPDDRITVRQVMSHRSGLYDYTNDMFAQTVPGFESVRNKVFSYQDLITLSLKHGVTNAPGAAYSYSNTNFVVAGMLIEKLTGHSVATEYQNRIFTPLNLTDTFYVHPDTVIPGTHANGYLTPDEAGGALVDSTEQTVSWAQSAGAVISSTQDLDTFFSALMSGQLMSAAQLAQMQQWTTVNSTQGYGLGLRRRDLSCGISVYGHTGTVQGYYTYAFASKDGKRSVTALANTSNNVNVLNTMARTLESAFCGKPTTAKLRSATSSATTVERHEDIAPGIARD

MIC (Escherichia coli): > 500 µg/mL | MIC (Staphylococcus aureus): 500 µg/mL (≈ 902 µM) | inhibition [1]: inactive | inhibition [2]: inactive | inhibition [3]: inactive
Compound: CC(=O)NCCCC[C@H](NC(=O)CI)C(=O)N[C@H](C)C(=O)N[C@H](C)C(=O)OC(C)(C)C
